Laboratory results reported in ChEMBL document CHEMBL4651341, “The discovery of a novel series of compounds with single-dose efficacy against juvenile and adult Schistosoma species” (PLoS Negl Trop Dis, 2021).

Legend:
Schistosoma mansoni [1] = experiment: Concentration required to kill 50% of 21 day old worms 5 days after drug treatment.; type: functional, organism-based; conditions: Puerto Rican, 120 h
Outline: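 Juvenile S. mansoni (Puerto Rican strain) were perfused from CD1 mice 3 weeks post-infection and washed. They were cultured 6–8 per well in 200 µL DMEM with 2 mM glutamine, penicillin/streptomycin and 10% FCS at 37 °C, 5% CO2. Viability of individual worms was scored on day 5 after dosing (120 h).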

[2] = Concentration required to kill 50% HepG2 cells as detected by MTT staining; type: toxicity, cell-based; conditions: homo sapiens, read-out: TC50 (the source's name)
[3] = Mean plasma concentration at 4h in Swiss albino male mice at […] per compound (administered orally in a mixture of 5 compounds to 3 mice) assessed by LCMS/MS.; type: ADME, organism-based; conditions: mouse, po
[4] = Mean time to peak plasma concentration in Swiss albino male mice at […] per compound (administered orally in a mixture of 5 compounds to 3 mice) assessed by LCMS/MS.; type: ADME, organism-based; conditions: mouse, po
Schistosoma mansoni [5] = experiment: Concentration required to kill 50% of 42 day old worms 5 days after drug treatment.; type: functional, organism-based; conditions: Puerto Rican, 120 h
Outline: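 Adult S. mansoni were perfused from CD1 mice 6 weeks post-infection and washed. They were cultured 3 pairs per well in 1 mL DMEM with 2 mM glutamine, penicillin/streptomycin and 10% FCS […] at 37 °C, 5% CO2. Viability of individual worms was scored on day 5 (120 h).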

[6] = Mean oral bioavailability in Swiss albino male mice at […] per compound (administered in a mixture of 5 compounds to 3 mice) assessed by LCMS/MS.; note: dose 2.5 mg/kg; type: ADME, organism-based; conditions: male, Swiss albino, mouse, in vivo, read-out: Bioavailability
[7] = Mean AUC inf in Swiss albino male mice at 1 mg/kg per compound (administered iv in a mixture of 5 compounds to 3 mice) assessed by LCMS/MS.; type: ADME, organism-based; conditions: male, Swiss albino, mouse, in vivo
Outline: (§1)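 Male Swiss albino mice (~30 g), 3 per experiment, mostly dosed as mixtures of 5 compounds iv via the lateral tail vein. Vehicle: 10% DMSO/90% 50 mM Na2HPO4 with 0.5% Tween-80. Blood sampled at 5, 15, 30 min and 1, 2, 4, 8, 24 h. Plasma stored at −20 °C and quantified by LC-MS after acetonitrile precipitation.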

[8] = Mean observed clearance in Swiss albino male mice at 1 mg/kg per compound (administered iv in a mixture of 5 compounds to 3 mice) assessed by LCMS/MS.; type: ADME, organism-based; conditions: male, Swiss albino, mouse, in vivo, read-out: Clearance (converted); outline: as §1

| SMILES | EC50 (Schistosoma mansoni [1]) [µM] | other results |
| --- | --- | --- |
| CS(=O)(=O)c1ccc(-c2cnc3ccc(-c4cccc(S(C)(=O)=O)c4)nn23)cc1 | 24.9 | CC50 [2]: 11.9 µM |
| Cn1cc(-c2cn3c(-c4ccc(O)cc4)cnc3cn2)cn1 | > 25 | – |
| CC(C)Oc1cccc(-c2cn3c(-c4ccc(F)cc4)cnc3cn2)c1 | > 25 | – |
| COc1ccc(-c2cnc3cnc(-c4ccc(C(C)C)cc4)cn23)cc1 | > 25 | – |
| OCCn1cc(-c2cn3c(-c4ccc(O)cc4)cnc3cn2)cn1 | > 25 | – |
| CC(=O)Nc1cccc(-c2cn3c(-c4ccc(O)cc4)cnc3cn2)c1 | > 25 | – |
| CC(C)c1nn2cnc(-c3ccc(F)c(C(F)(F)F)c3)cc2c1-c1ccc2[nH]ncc2c1F | – | concentration at 4 h [3]: 332 ng/mL; Tmax [4]: 2 h |
| CC(C)Oc1cccc(-c2cn3c(-c4ccc5[nH]ncc5c4F)c(C(F)(F)F)nc3cn2)c1 | 0.0264 | EC50 (Schistosoma mansoni [5]): 0.0173 µM; CC50 [2]: 13.2 µM |
| Fc1ccc(-c2cn3c(-c4ccc5[nH]ncc5c4F)c(C4CC4)nc3cn2)cc1C(F)(F)C(F)(F)F | 0.0368 | EC50 (Schistosoma mansoni [5]): 0.0232 µM |
| Cn1ccc(-c2cn3c(-c4ccc(O)cc4)cnc3cn2)n1 | > 25 | – |
| Oc1ccc(-c2cnc3cnc(-c4cnn(C5CCCC5)c4)cn23)cc1 | > 25 | – |
| CS(=O)(=O)Nc1cccc(-c2cn3c(-c4ccc(O)cc4)cnc3cn2)c1 | > 25 | – |
| Oc1ccc(-c2cnc3cnc(C4=COCCC4)cn23)cc1 | > 25 | bioavailability [6]: 0.01%; AUC(0-inf) [7]: 52.2 ng·h/mL; clearance [8]: 177 mL/min/kg; Tmax [4]: 0.01 h |
| Cc1nc2cnc(-c3ccc(F)c(S(F)(F)(F)(F)F)c3)cn2c1-c1ccc2[nH]ncc2c1F | 0.077 | EC50 (Schistosoma mansoni [5]): 0.0262 µM |
| Oc1ccc(-c2cnc3cnc(-c4cccc(-c5ccn[nH]5)c4)cn23)cc1 | > 25 | – |
| CC(C)c1cccc(-c2cn3c(-c4ccc(OC(F)(F)F)cc4)cnc3cn2)c1 | > 25 | – |
| Cn1ncc2c(-c3cn4c(-c5ccc(O)cc5)cnc4cn3)cccc21 | 19 | – |
| Cn1cncc1-c1cn2c(-c3ccc(O)cc3)cnc2cn1 | > 25 | – |
| Cn1cccc(-c2cn3c(-c4ccc(O)cc4)cnc3cn2)c1=O | > 25 | – |
| Cc1nc2cnc(-c3cccc(C(F)(F)F)c3)cn2c1-c1ccc(O)cc1 | 1.42 | EC50 (Schistosoma mansoni [5]): < 0.615 µM |
| CC(C)c1cc(-c2cn3c(-c4ccc5[nH]ncc5c4F)c(C(F)(F)F)nc3cn2)ccn1 | 0.0917 | EC50 (Schistosoma mansoni [5]): 0.037 µM; CC50 [2]: 9.53 µM |
| COc1cccc(-c2cnc3cnc(-c4cccc(OC(C)C)c4)cn23)c1 | 24.8 | – |
| Oc1ccc(-c2cnc3cnc(-c4cnn(Cc5ccccc5)c4)cn23)cc1 | > 25 | – |
| CCOc1cccc(-c2cn3c(-c4ccc(O)cc4)cnc3cn2)c1F | 15.6 | – |

| SMILES | EC50 (Schistosoma mansoni [1]) [µM] | other results |
| --- | --- | --- |
| Cn1ncc2cc(-c3cn4c(-c5ccc(O)cc5)cnc4cn3)ccc21 | 21.4 | – |
| COc1cccc(-c2cn3c(-c4ccc(O)cc4)cnc3cn2)n1 | > 25 | – |
| Cn1nc(C(F)(F)F)cc1-c1cn2c(-c3ccc(O)cc3)cnc2cn1 | > 25 | – |
| CC(C)c1cc(-c2cn3c(-c4c(F)cc(O)cc4F)c(C4CC4)nc3cn2)ccc1F | 0.00519 | EC50 (Schistosoma mansoni [5]): 0.00448 µM |
| Cn1cc(-c2cn3c(-c4ccc(O)cc4)cnc3cn2)ccc1=O | > 25 | – |
| CC(C)Cn1cc(-c2cn3c(-c4ccc(O)cc4)cnc3cn2)cn1 | > 25 | – |
| NC(=O)c1cccc(-c2cn3c(-c4ccc(O)cc4)cnc3cn2)c1 | > 25 | – |
| Oc1ccc(-c2cnc3cnc(-c4ccnc(C(F)(F)F)c4)cn23)cc1 | > 25 | – |
| CC(=O)c1ccc(F)c(-c2cn3c(-c4ccc(O)cc4)cnc3cn2)c1 | > 25 | – |
| COc1c(O)cccc1-c1c(C(C)C)nc2cnc(-c3cccc(C(F)(F)F)c3)cn12 | 1.32 | EC50 (Schistosoma mansoni [5]): 1.76 µM |
| NC(=O)Cc1cccc(-c2cn3c(-c4ccc(O)cc4)cnc3cn2)c1 | > 25 | – |
| CN(C)C(=O)c1ccc(-c2cn3c(-c4ccc(O)cc4)cnc3cn2)cc1 | > 25 | – |
| CC(=O)c1cccc(-c2cn3c(-c4ccc(O)cc4)cnc3cn2)c1 | > 25 | – |
| Cn1ncc2cccc(-c3cn4c(-c5ccc(O)cc5)cnc4cn3)c21 | > 25 | – |
| CC(C)Oc1cccc(-c2cn3c(-c4cccc(C#N)c4)cnc3cn2)c1 | > 25 | – |
| Oc1ccc(-c2cnc3cnc(-c4cccc(C(F)(F)F)c4)cn23)c(Cl)c1 | 4.26 | – |
| Oc1ccc(-c2cnc3cnc(-c4ccc5[nH]ncc5c4)cn23)cc1 | > 25 | – |
| CC(C)c1nc2cnc(-c3cccc(Br)c3)cn2c1-c1ccc2[nH]ncc2c1F | 0.0266 | EC50 (Schistosoma mansoni [5]): 0.036 µM |
| COc1ccc(C(C)C)cc1-c1cn2c(-c3ccc(O)cc3)cnc2cn1 | 6.06 | – |
| Cn1nccc1-c1cn2c(-c3ccc(O)cc3)cnc2cn1 | > 25 | – |
| CC(=O)c1cccc(-c2cn3c(-c4ccc(O)cc4)cnc3cn2)c1F | > 25 | – |
| COc1cc(-c2cn3c(-c4ccc(O)cc4)cnc3cn2)ccn1 | > 25 | – |
| Oc1ccc(-c2cnc3cnc(-c4cnc(-c5ccccc5)o4)cn23)cc1 | > 25 | – |
| Oc1ccc(-c2cnc3cnc(-c4cnn(CC5CC5)c4)cn23)cc1 | > 25 | – |

| SMILES | EC50 (Schistosoma mansoni [1]) [µM] | other results |
| --- | --- | --- |
| CN(C)Cc1cccc(-c2cn3c(-c4ccc(O)cc4)cnc3cn2)c1 | 24.6 | – |
| Fc1ccc(-c2cn3c(-c4ccc5[nH]ncc5c4F)c(C(F)(F)F)nc3cn2)cc1Br | 0.0344 | EC50 (Schistosoma mansoni [5]): 0.0479 µM |
| Cc1n[nH]c(C)c1-c1cn2c(-c3ccc(O)cc3)cnc2cn1 | > 25 | – |
| Oc1ccc(-c2cnc3cnc(-c4cccc(C(F)(F)F)c4F)cn23)cc1 | > 25 | – |
| Cc1c(-c2cn3c(-c4ccc(O)cc4)cnc3cn2)cnn1C | > 25 | – |
| CC(C)c1ccccc1-c1cn2c(-c3ccc(O)cc3)cnc2cn1 | 16.6 | – |
| CN(C)C(=O)c1cccc(-c2cn3c(-c4ccc(O)cc4)cnc3cn2)c1 | > 25 | – |
| Oc1ccc(-c2cnc3cnc(-c4ccc5cn[nH]c5c4)cn23)cc1 | 25 | – |
| CC(C)c1nc2cnc(-c3ccc(F)c(C(F)(F)F)c3)cn2c1-c1c(F)ccc(O)c1F | 0.32 | EC50 (Schistosoma mansoni [5]): 0.455 µM |
| COc1cc(O)ccc1-c1c(C(C)C)nc2cnc(-c3cccc(C(F)(F)F)c3)cn12 | 1.05 | EC50 (Schistosoma mansoni [5]): 0.918 µM |
| CCCOc1cc(-c2cn3c(-c4ccc(O)cc4)cnc3cn2)ccc1OC | 25 | – |
| COc1cc(-c2c(C)nc3cnc(-c4cccc(C(F)(F)F)c4)cn23)ccc1O | 1.27 | EC50 (Schistosoma mansoni [5]): < 0.64 µM |
| CC(C)c1cccc(-c2ccc3nnc(-c4ccc(O)cc4)n3c2)c1 | > 25 | – |
| CC(C)Oc1cccc(-c2cn3c(-c4ccc(O)cc4)cnc3cn2)c1 | 5.31 | EC50 (Schistosoma mansoni [5]): 4.43 µM |
| COc1ccc(-c2nnc3ccc(-c4cccc(C(C)C)c4)cn23)cc1O | 9.74 | – |
| Oc1ccc(-c2cnc3cnc(C4=CCOCC4)cn23)cc1 | > 25 | – |
| OCCc1cccc(-c2cn3c(-c4ccc(O)cc4)cnc3cn2)c1 | > 25 | – |
| CN(C)S(=O)(=O)c1cccc(-c2cn3c(-c4ccc(O)cc4)cnc3cn2)c1 | > 25 | – |
| CS(=O)(=O)c1cncc(-c2cn3c(-c4ccc(O)cc4)cnc3cn2)c1 | > 25 | – |
| COc1cccc(-c2cnc3cnc(-c4cccc(OC(C)C)c4)cn23)n1 | > 25 | – |
| C#CCOc1cc(-c2cn3c(-c4ccc5[nH]ncc5c4F)c(C(F)(F)F)nc3cn2)ccc1F | 0.021 | EC50 (Schistosoma mansoni [5]): 0.0104 µM |
| Oc1cc(F)c(-c2c(CC(F)(F)F)nc3cnc(-c4ccc(F)c(C(F)(F)F)c4)cn23)c(F)c1 | 0.139 | EC50 (Schistosoma mansoni [5]): 0.0793 µM |
| CC(C)c1nc2cnc(-c3ccc(F)c(C(F)(F)F)c3)cn2c1-c1ccc2[nH]cnc2c1F | 0.658 | EC50 (Schistosoma mansoni [5]): 0.904 µM |
